Results on 35 compounds are retold here after ChEMBL document CHEMBL4261553 (Medchemcomm, 2017).

In general, Ki refers to a dissociation constant, usually derived from enzyme kinetics or from competition with a known ligand. Low readings indicate a stronger hold on the target, high ones a looser hold on the target.

Experiment [1] deals with 5-hydroxytryptamine receptor 2A (Homo sapiens, UniProt P28223). Briefly: Displacement of [3H]-ketanserin from human 5-HT2A receptor expressed in CHOK1 cell membranes after 60 mins by microbeta scintillation counting method. It is filed as cell-based. (In general: Loss of bound radioactivity is the signal in a displacement assay; it reports binding, not function.)
Sequence of 5-hydroxytryptamine receptor 2A (P28223 whole entry): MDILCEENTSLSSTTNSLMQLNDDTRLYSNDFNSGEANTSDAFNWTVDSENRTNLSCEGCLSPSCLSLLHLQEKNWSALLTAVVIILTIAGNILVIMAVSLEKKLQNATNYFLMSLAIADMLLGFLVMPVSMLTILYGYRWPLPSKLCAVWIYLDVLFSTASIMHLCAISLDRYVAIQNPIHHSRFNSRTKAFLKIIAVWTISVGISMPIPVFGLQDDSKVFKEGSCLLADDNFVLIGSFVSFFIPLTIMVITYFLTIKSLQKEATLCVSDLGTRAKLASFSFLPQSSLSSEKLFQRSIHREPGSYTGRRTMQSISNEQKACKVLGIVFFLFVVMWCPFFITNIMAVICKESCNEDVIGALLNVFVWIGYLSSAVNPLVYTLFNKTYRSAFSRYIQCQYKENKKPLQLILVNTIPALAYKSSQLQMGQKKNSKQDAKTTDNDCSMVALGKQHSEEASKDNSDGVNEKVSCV
Experiment [2] deals with T1, 5-hydroxytryptamine receptor 1A (Homo sapiens, UniProt P08908).
T1 sequence (P08908 whole entry): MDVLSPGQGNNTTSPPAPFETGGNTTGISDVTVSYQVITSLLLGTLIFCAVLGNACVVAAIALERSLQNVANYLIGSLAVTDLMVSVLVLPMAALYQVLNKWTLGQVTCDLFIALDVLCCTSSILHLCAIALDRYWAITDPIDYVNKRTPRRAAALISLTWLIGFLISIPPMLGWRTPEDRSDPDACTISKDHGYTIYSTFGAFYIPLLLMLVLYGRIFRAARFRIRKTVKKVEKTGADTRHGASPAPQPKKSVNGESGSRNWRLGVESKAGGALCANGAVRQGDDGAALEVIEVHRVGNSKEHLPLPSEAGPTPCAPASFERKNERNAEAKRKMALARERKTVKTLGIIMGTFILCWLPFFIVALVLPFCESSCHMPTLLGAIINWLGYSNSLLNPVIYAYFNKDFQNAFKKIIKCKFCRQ
The experiment in a line: Displacement of [3H]-8-OH-DPAT from human 5-HT1A receptor expressed in CHOK1 cell membranes after 60 mins by microbeta scintillation counting method. In outline: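 Membranes from CHO-K1 cells stably expressing human receptor, 10 µg protein/well, in 50 mM Tris pH 7.4 with 10 mM MgSO4, 0.5 mM EDTA, 0.1% ascorbic acid. Compounds at 6 concentrations, 10^-10 to 10^-5 M final, in duplicate; 27 °C. GF/C filtration, cold Tris washes. Ki by one-site fit and Cheng–Prusoff.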

For the compound `CC(=O)c1c(C)cc2oc(=O)cc(C)c2c1OCCCN1CCN(c2ccccc2F)CC1`, the Ki in experiment [1] amounted to 28 nM; in experiment [2], 0.3 nM.
The corresponding values for `Cc1cc(OCCCCN2CCN(c3ccc(Cl)cc3)CC2)c2c(C)cc(=O)oc2c1` are 465 nM and 60 nM.
On the same counts, the results for `COc1cccc(N2CCN(CCCCOc3cc(C)cc4oc(=O)cc(C)c34)CC2)c1` are 184 nM and 1 nM.
For the compound `Cc1cc(OCCCN2CCOCC2)c2c(C)cc(=O)oc2c1`, the Ki in experiment [1] was above 10000 nM; in experiment [2] it was 1300 nM.
As for `CC(=O)c1c(C)cc2oc(=O)cc(C)c2c1OCCCN1CCN(c2ccccc2C#N)CC1`, the Ki in experiment [1] was found to be 64 nM; in experiment [2] it was 0.3 nM.
`Cc1cc(OCCCN2CCN(c3cccc(Cl)c3Cl)CC2)c2c(C)cc(=O)oc2c1`: the Ki is 42 nM in experiment [1] and 4 nM in experiment [2].
Turning to `COc1cccc(N2CCN(CCCOc3c(C(C)=O)c(C)cc4oc(=O)cc(C)c34)CC2)c1`, the values for the Ki in experiment [1] and in experiment [2] were 48 nM and 0.4 nM, respectively.
`CC(=O)c1c(C)cc2oc(=O)cc(C)c2c1OCCCCN1CCOCC1`: the values for the Ki in experiment [1] and in experiment [2] were 4460 nM and 250 nM, respectively.
On to `Cc1cc(OCCCCN2CCN(c3ccncc3)CC2)c2c(C)cc(=O)oc2c1`, for which the Ki in experiment [1] was above 5000 nM; in experiment [2] it was 389 nM.
The corresponding values for `Cc1cc(OCCCN2CCN(c3cnccn3)CC2)c2c(C)cc(=O)oc2c1` are 4570 nM and 186 nM.
On the same counts, the results for `Cc1cc(OCCCN2CCN(c3ccc([N+](=O)[O-])cc3)CC2)c2c(C)cc(=O)oc2c1` are above 10000 nM and 1210 nM.
On the same counts, the results for `CC(=O)c1c(C)cc2oc(=O)cc(C)c2c1OCCCN1CCN(c2ccc([N+](=O)[O-])cc2)CC1` are 286 nM and 159 nM.
As to `COc1cccc(N2CCN(CCCCOc3c(C(C)=O)c(C)cc4oc(=O)cc(C)c34)CC2)c1`, the Ki turned out to be 520 nM in experiment [1] and 15 nM in experiment [2].
The corresponding values for `CC(=O)c1c(C)cc2oc(=O)cc(C)c2c1OCCCCN1CCN(c2ccc(Cl)cc2)CC1` are 1.7 nM and 7 nM.
On the same counts, the results for `Cc1cc(OCCCCN2CCN(c3cccc(Cl)c3Cl)CC2)c2c(C)cc(=O)oc2c1` are 167 nM and 8 nM.
The corresponding values for `CC(=O)c1c(C)cc2oc(=O)cc(C)c2c1OCCCCN1CCN(c2ccncc2)CC1` are 1590 nM and 308 nM.
As for `Cc1cc(OCCCCN2CCOCC2)c2c(C)cc(=O)oc2c1`, the Ki in experiment [1] is above 10000 nM; in experiment [2], 3500 nM.
On the same counts, the results for `COc1cccc(N2CCN(CCCOc3cc(C)cc4oc(=O)cc(C)c34)CC2)c1` are 106 nM and 6 nM.
The corresponding values for `CC(=O)c1c(C)cc2oc(=O)cc(C)c2c1OCCCN1CCN(c2cccc(Cl)c2Cl)CC1` are 66 nM and 0.4 nM.
In the case of `CC(=O)c1c(C)cc2oc(=O)cc(C)c2c1OCCCCN1CCN(c2ccccc2F)CC1`, the Ki in experiment [1] amounted to 9 nM; in experiment [2], 0.7 nM.
On the same counts, the results for `CC(=O)c1c(C)cc2oc(=O)cc(C)c2c1OCCCN1CCN(c2cnccn2)CC1` are 3000 nM and 11 nM.
Turning to `Cc1cc(OCCCCN2CCN(c3cnccn3)CC2)c2c(C)cc(=O)oc2c1`, the Ki in experiment [1] worked out at 2300 nM; in experiment [2], 6.7 nM.
Consider `CC(=O)c1c(C)cc2oc(=O)cc(C)c2c1OCCCN1CCN(c2ccncc2)CC1`, for which the Ki in experiment [1] was above 10000 nM; in experiment [2], 154 nM.
The corresponding values for `Cc1cc(OCCCN2CCN(c3ccccc3C#N)CC2)c2c(C)cc(=O)oc2c1` are 200 nM and 3 nM.
On the same counts, the results for `CC(=O)c1c(C)cc2oc(=O)cc(C)c2c1OCCCCN1CCN(c2cnccn2)CC1` are 2500 nM and 4.8 nM.
On the same counts, the results for `CC(=O)c1c(C)cc2oc(=O)cc(C)c2c1OCCCCN1CCN(c2ccc([N+](=O)[O-])cc2)CC1` are 46 nM and 33 nM.
For `Cc1cc(OCCCCN2CCN(c3ccccc3C#N)CC2)c2c(C)cc(=O)oc2c1`, the Ki in experiment [1] turned out to be 112 nM; in experiment [2], 1.5 nM.
Regarding `Cc1cc(OCCCCN2CCN(c3ccccc3F)CC2)c2c(C)cc(=O)oc2c1`, the Ki came to 120 nM in experiment [1] and 1.7 nM in experiment [2].
With `Cc1cc(OCCCCN2CCN(c3ccc([N+](=O)[O-])cc3)CC2)c2c(C)cc(=O)oc2c1`, the Ki in experiment [1] is above 10000 nM; in experiment [2], 809 nM.
On the same counts, the results for `CC(=O)c1c(C)cc2oc(=O)cc(C)c2c1OCCCCN1CCN(c2cccc(Cl)c2Cl)CC1` are 2650 nM and 250 nM.
On the same counts, the results for `Cc1cc(OCCCN2CCN(c3ccccc3F)CC2)c2c(C)cc(=O)oc2c1` are 55 nM and 3 nM.
The corresponding values for `Cc1cc(OCCCN2CCN(c3ccc(Cl)cc3)CC2)c2c(C)cc(=O)oc2c1` are 70 nM and 161 nM.
Consider `CC(=O)c1c(C)cc2oc(=O)cc(C)c2c1OCCCN1CCOCC1`, for which the Ki in experiment [1] is above 10000 nM; in experiment [2], 850 nM.
Regarding `CC(=O)c1c(C)cc2oc(=O)cc(C)c2c1OCCCN1CCN(c2ccc(Cl)cc2)CC1`, the Ki was 4 nM in experiment [1] and 1.2 nM in experiment [2].
On the same counts, the results for `Cc1cc(OCCCN2CCN(c3ccncc3)CC2)c2c(C)cc(=O)oc2c1` are above 5000 nM and 450 nM.
